The values below come from ChEMBL document CHEMBL1152833, “Synthesis of some novel N4-(naphtha[1,2-d]thiazol-2-yl)semicarbazides as potential anticonvulsants” (Eur J Med Chem, 2009).

The subject of data set [1] is Mus musculus. Briefly: Toxicity to Swiss albino mouse assessed as mortality following tonic extension at 300 mg/kg, ip after 4 hrs. The format is organism-based. Also on record: dose 300 mg/kg, route intraperitoneal. The settings on record: in vivo.
Data set [2] has as its system Mus musculus. Briefly: Anticonvulsant activity in ip dosed Swiss albino mouse assessed as minimum drug concentration required for inhibition of maximal electroshock-induced seizure in half or more of mouse after 0.5 hrs by MES test. The format is functional. The method, boiled down: (§1)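 Male Swiss albino mice (18–25 g) received compound i.p. at 30, 100 and 300 mg/kg. MES seizures were induced after 0.5 and 4 h, with a drop of 0.9% saline placed in the eye before the electrodes went on. Protection meant abolition of the hind-limb tonic extensor component. The tabulated value is the minimum dose protecting half or more of the mice.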
A general note: Protection in the maximal electroshock model is a classic sign of anticonvulsant action.

Data set [3] has as its system Mus musculus. Briefly: Neurotoxicity in ip dosed Swiss albino mouse assessed as minimum drug concentration required for falling off the rotarod by half or more of mouse after 4 hrs by rotarod test. The format is toxicity, organism-based. The settings on record: in vivo. The method, boiled down:
(§2)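 Rotarod test in male Swiss albino mice (18–25 g) after i.p. dosing at 30, 100 and 300 mg/kg, read at 0.5 and 4 h. Mice falling within 30 s in a pre-check were excluded. Neurotoxicity was scored as the minimum dose at which half or more of the mice fell off the rod.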
For orientation: Falling from the rotarod earlier than controls is read as motor impairment.

In data set [4] the test system is Mus musculus. Briefly: Anticonvulsant activity in ip dosed Swiss albino mouse assessed as minimum drug concentration required for inhibition of maximal electroshock-induced seizure in half or more of mouse after 4 hrs by MES test. The format is functional. An outline of the steps:
as §1

The subject of data set [5] is Mus musculus. Briefly: Neurotoxicity in ip dosed Swiss albino mouse assessed as minimum drug concentration required for falling off the rotarod by half or more of mouse after 0.5 hrs by rotarod test. The class given is toxicity, organism-based. The settings on record: in vivo. An outline of the steps:
as §2

In data set [6] the test system is Mus musculus. Briefly: Anticonvulsant activity in ip dosed Swiss albino mouse assessed as minimum drug concentration required for inhibition of pentylenetetrazole-induced seizures in half or more of mouse after 0.5 hrs by scPTZ test. The format is functional. An outline of the steps: (§3)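 Male Swiss albino mice (18–25 g) were dosed i.p. at 30, 100 and 300 mg/kg, examined at 0.5 and 4 h. PTZ 85 mg/kg (CD97) was given and the animals were […]. Protection meant absence of any threshold convulsion, i.e. clonic spasm lasting at least 5 s. The value is the minimum dose active in half or more of the mice.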

Data set [7] deals with Mus musculus. Briefly: Antioxidant activity against PTZ-induced decrease in superoxide dismutase activity in Swiss albino mouse brain assessed as enzyme units per mg of protein causing 50% inhibition in NBT reduction rate at 100 mg/kg, ip administered 30 mins before PTZ challenge measured after 4 hrs. The format is functional. As to conditions: route intraperitoneal. An outline of the steps:
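Same mouse dosing: 100 mg/kg i.p. 30 min before PTZ 85 mg/kg, brains taken at 4 h. Total SOD was measured in the ethanol phase of an ethanol/chloroform (5:3) extract, as inhibition of NBT reduction by xanthine–xanthine oxidase. One unit gives 50% inhibition; activity is expressed per mg protein (Lowry). n=6, mean ± SEM.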

In data set [8] the test system is Mus musculus. Briefly: Antioxidant activity against PTZ-induced lipid peroxidation in Swiss albino mouse brain assessed as malondialdehyde content per mg of protein at 100 mg/kg, ip preincubated for 30 mins before PTZ challenge measured after 4 hrs by TBARS assay. The class given is functional. As to conditions: route intraperitoneal. An outline of the steps:
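Mice were dosed 100 mg/kg i.p. 30 min before PTZ 85 mg/kg, and brains were homogenized after 4 h. For TBARS, homogenate supernatant was heated with SDS, acetic acid and 0.8% thiobarbituric acid at 95 °C for 1 h. The product was extracted into n-butanol/pyridine and read at 532 nm. Results are pmol MDA/mg protein, n=6, mean ± SEM.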

In data set [9] the test system is Rattus norvegicus. Briefly: Anticonvulsant activity against pentylenetetrazole-induced seizures in Wistar albino rat at 50 mg/kg, po after 2 hrs by scPTZ test. Further details: dose 50 mg/kg. The class given is functional, organism-based. The method, boiled down:
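Male Wistar rats (100–125 g) were given compound orally at 50 mg/kg. They were challenged with scPTZ at 70 mg/kg at 0.25, 0.5, 1.0 and 2.0 h, and seizures were watched for. Protection meant absence of clonic spasm lasting at least 5 s. The score is the number of rats protected out of four.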

Data set [10] concerns Mus musculus. Briefly: Anticonvulsant activity in ip dosed Swiss albino mouse assessed as minimum drug concentration required for inhibition of pentylenetetrazole-induced seizures in half or more of mouse after 4 hrs by scPTZ test. The format is functional. An outline of the steps: as §3
For data set [11], the system named is Mus musculus. Briefly: Neurotoxicity in Swiss albino mouse at 300 mg/kg, ip after 0.5 hrs by rotarod test. The class given is toxicity, organism-based. Also on record: dose 300 mg/kg, route intraperitoneal. The settings on record: in vivo. An outline of the steps:
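Male Swiss albino mice (18-25 g) received the compound i.p. at 30, 100 or 300 mg/kg and were tested on the rotarod 0.5 and 4 h later. Mice were pre-checked, and any that fell off within 30 s were excluded. Neurotoxicity was scored as falling off the rod. The value is the minimum dose affecting half or more of the mice.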

The test system of data set [12] is Mus musculus. Briefly: Toxicity to Swiss albino mouse assessed as occurrence of myoclonic jerks at 300 mg/kg, ip after 0.5 hrs. The class given is organism-based. Also on record: dose 300 mg/kg, route intraperitoneal. The settings on record: in vivo.
The test system of data set [13] is Mus musculus. Briefly: Anticonvulsant activity against maximal electroshock-induced seizures in Swiss albino mouse at 300 mg/kg, ip after 4 hrs by MES test. The format is functional, organism-based. Also on record: dose 300 mg/kg. The method, boiled down:
as §1

Data set [14] deals with Mus musculus. Briefly: Anticonvulsant activity against pentylenetetrazole-induced seizures in Swiss albino mouse at 300 mg/kg, ip after 0.5 hrs by scPTZ test. The format is functional, organism-based. Also on record: dose 300 mg/kg. An outline of the steps:
as §3

The subject of data set [15] is Mus musculus. Briefly: Neurotoxicity in Swiss albino mouse at 300 mg/kg, ip after 4 hrs by rotarod test. Also on record: dose 300 mg/kg, route intraperitoneal. As to conditions: in vivo. The format is toxicity, organism-based. An outline of the steps:
as §2

Data set [16] has as its system Mus musculus. Briefly: Anticonvulsant activity against maximal electroshock-induced seizures in Swiss albino mouse at 300 mg/kg, ip after 0.5 hrs by MES test. The class given is functional, organism-based. Also on record: dose 300 mg/kg. The method, boiled down:
as §1

Data set [17] has as its system Mus musculus. Briefly: Anticonvulsant activity against pentylenetetrazole-induced seizures in Swiss albino mouse at 300 mg/kg, ip after 4 hrs by scPTZ test. The format is functional, organism-based. Also on record: dose 300 mg/kg. The method, boiled down: as §3
Data set [18] concerns Rattus norvegicus. Briefly: Anticonvulsant activity against pentylenetetrazole-induced seizures in Wistar albino rat at 50 mg/kg, po after 0.25 hrs by scPTZ test. The class given is functional, organism-based. Further details: dose 50 mg/kg. An outline of the steps: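 Male Wistar rats (100-125 g), compound given orally at 50 mg/kg, then challenged with scPTZ at 70 mg/kg. Absence of such a convulsion counted as protection. Groups of four rats were scored at 0.25, 0.5, 1 and 2 h as number protected out of four.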

Active and inactive are the calls of the source.

For `O=C(N/N=C/c1ccc(Cl)cc1)Nc1nc2c(ccc3ccccc32)s1`, the Activity result is “Toxic” in the data set with Mus musculus [1]; 100 mg/kg in the data set with Mus musculus [2]; 300 mg/kg in the data set on Mus musculus [3]; 100 mg/kg in the data set on Mus musculus [4]; 100 mg/kg in the data set on Mus musculus [5]; 300 mg/kg in the data set on Mus musculus [6].

Turning to `O=C(N/N=C/c1ccc([N+](=O)[O-])cc1)Nc1nc2c(ccc3ccccc32)s1`, the Activity came to 58 in the data set with Mus musculus [7]; 309 pmol in the data set with Mus musculus [8]; 300 mg/kg in the data set with Mus musculus [10]; 300 mg/kg with Mus musculus [2]; 300 mg/kg with Mus musculus [3]; 300 mg/kg with Mus musculus [4]. Moreover, the Activity in the data set with Mus musculus [5] was 300 mg/kg; in the data set on Mus musculus [6], 100 mg/kg. For the same molecule, the outcome in the data set with Rattus norvegicus [9] was inactive.

Turning to `C/C(=N\NC(=O)Nc1nc2c(ccc3ccccc32)s1)c1ccc(C)cc1`, the Activity result was “Non-toxic” in the data set on Mus musculus [11]; 300 mg/kg with Mus musculus [10]; “Toxic” in the data set on Mus musculus [12]; 300 mg/kg in the data set with Mus musculus [2]; 300 mg/kg with Mus musculus [3]. Besides, in the data set with Mus musculus [13], the result was inactive.

For `COc1ccc(OC)c(/C=N/NC(=O)Nc2nc3c(ccc4ccccc43)s2)c1`, the Activity entry with Mus musculus [1] is “Toxic”; in the data set on Mus musculus [2], 300 mg/kg; in the data set with Mus musculus [5], 300 mg/kg; in the data set with Mus musculus [15], “Non-toxic”. Further, the result in the data set on Mus musculus [13] and in the data set with Mus musculus [14] was inactive.

As for `CCC1(C)CC(=O)NC1=O` (centres undefined) [ETHOSUXIMIDE], the values for the Activity result in the data set on Mus musculus [11], in the data set with Mus musculus [6] and in the data set with Mus musculus [15] were “Non-toxic”, 300 mg/kg and “Non-toxic”, respectively. Also, the result with Mus musculus [16], in the data set on Mus musculus [17], in the data set on Rattus norvegicus [18] and in the data set on Mus musculus [13] was inactive.
